From ChEMBL document CHEMBL4152192, “Synthesis and anticancer activity evaluation of novel azacalix[2]arene[2]pyrimidines” (Eur J Med Chem, 2018)
Each block holds one molecule with its values, some of them ahead of it. Activity calls are given as the source filed them. The calls are words filed in the database; no cut-off is given here.

Experiments:
[1] = test system: SH-SY5Y; test: Antiproliferative activity against human SH-SY5Y cells after 72 hrs by CCK-8 assay; type: functional, cell-based
Procedure, shortened: (§1)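 Cells seeded at 5 × 10³/well; A549, MCF7 and SH-SY5Y grown in DMEM, CNE and L-02 in RPMI-1640 (10% FBS, pen/strep, 37 °C, 5% CO₂). Compounds in DMSO, diluted in medium; 72 h exposure versus DMSO vehicle. CCK-8 absorbance read at 450 nm; viability taken as treated/control absorbance, IC₅₀ from curve fit. Triplicate wells, three independent experiments.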

[2] = test system: L02; test: Antiproliferative activity against human L02 cells after 72 hrs by CCK-8 assay; type: cell-based; settings: L02, 72 h; procedure, shortened: as §1
[3] = test system: CNE; test: Antiproliferative activity against human CNE cells after 72 hrs by CCK-8 assay; type: functional, cell-based; procedure, shortened: as §1
[4] = test system: A549; test: Antiproliferative activity against human A549 cells after 72 hrs by CCK-8 assay; type: functional, cell-based; settings: A549, 72 h; procedure, shortened: as §1
[5] = test system: MCF7; test: Antiproliferative activity against human MCF7 cells after 72 hrs by CCK-8 assay; type: functional, cell-based; settings: MCF7, 72 h; procedure, shortened: as §1
[6] = test system: MCF7; test: Induction of apoptosis in human MCF7 cells assessed as late apoptotic cells at 0.6 uM after 24 hrs by Annexin V-FITC/propidium iodide staining-based flow cytometric analysis (reference value: 1.22%); type: functional
[7] = test system: MCF7; test: Cell cycle arrest in human MCF7 cells assessed as accumulation of cells G2 phase at 0.6 uM after 24 hrs by propidium iodide/RNase A staining-based flow cytometric analysis (reference value: 35.08%); type: functional
[8] = test system: MCF7; test: Induction of apoptosis in human MCF7 cells assessed as early apoptotic cells at 0.3 uM after 24 hrs by Annexin V-FITC/propidium iodide staining-based flow cytometric analysis (reference value: 0.816%); type: functional
[9] = test system: MCF7; test: Induction of apoptosis in human MCF7 cells assessed as early apoptotic cells at 0.6 uM after 24 hrs by Annexin V-FITC/propidium iodide staining-based flow cytometric analysis (reference value: 0.816%); type: functional
[10] = test system: MCF7; test: Induction of apoptosis in human MCF7 cells assessed as early apoptotic cells at 1.2 uM after 24 hrs by Annexin V-FITC/propidium iodide staining-based flow cytometric analysis (reference value: 0.816%); type: functional
[11] = test system: MCF7; test: Induction of apoptosis in human MCF7 cells assessed as necrotic cells at 1.2 uM after 24 hrs by Annexin V-FITC/propidium iodide staining-based flow cytometric analysis (reference value: 0.426%); type: functional
[12] = test system: MCF7; test: Induction of apoptosis in human MCF7 cells assessed as late apoptotic cells at 0.3 uM after 24 hrs by Annexin V-FITC/propidium iodide staining-based flow cytometric analysis (reference value: 1.22%); type: functional
[13] = test system: MCF7; test: Induction of apoptosis in human MCF7 cells assessed as necrotic cells at 0.3 uM after 24 hrs by Annexin V-FITC/propidium iodide staining-based flow cytometric analysis (reference value: 0.426%); type: functional
[14] = test system: MCF7; test: Cell cycle arrest in human MCF7 cells assessed as accumulation of cells S phase at 0.3 uM after 24 hrs by propidium iodide/RNase A staining-based flow cytometric analysis (reference value: 6.75%); type: functional
[15] = test system: MCF7; test: Induction of apoptosis in human MCF7 cells assessed as viable cells at 0.3 uM after 24 hrs by Annexin V-FITC/propidium iodide staining-based flow cytometric analysis (reference value: 97.5%); type: functional; settings: MCF7, 24 h, read-out: Activity
[16] = test system: MCF7; test: Cell cycle arrest in human MCF7 cells assessed as accumulation of cells G1 phase at 1.2 uM after 24 hrs by propidium iodide/RNase A staining-based flow cytometric analysis (reference value: 60.6%); type: functional
[17] = test system: MCF7; test: Cell cycle arrest in human MCF7 cells assessed as accumulation of cells G1 phase at 0.6 uM after 24 hrs by propidium iodide/RNase A staining-based flow cytometric analysis (reference value: 60.6%); type: functional
[18] = test system: MCF7; test: Induction of apoptosis in human MCF7 cells assessed as nuclear condensation at 0.3 to 1.2 uM after 24 hrs by Hoechst 33342 staining-based fluorescence microscopic analysis; type: functional, cell-based
Procedure, shortened: (§2)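 MCF7 exposed to 0.3, 0.6 or 1.2 µM for 24 h, then stained with 5 µg/mL Hoechst 33342 for 20 min at 37 °C under 5% CO₂. Nuclear morphology (brightness, chromatin condensation, fragmentation) examined by fluorescence microscopy at ×100.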

[19] = test system: MCF7; test: Cell cycle arrest in human MCF7 cells assessed as accumulation of cells S phase at 1.2 uM after 24 hrs by propidium iodide/RNase A staining-based flow cytometric analysis (reference value: 6.75%); type: functional
[20] = test system: MCF7; test: Cell cycle arrest in human MCF7 cells assessed as accumulation of cells S phase after 24 hrs by propidium iodide/RNase A staining-based flow cytometric analysis; type: functional
[21] = test system: MCF7; test: Induction of apoptosis in human MCF7 cells assessed as viable cells at 0.6 uM after 24 hrs by Annexin V-FITC/propidium iodide staining-based flow cytometric analysis (reference value: 97.5%); type: functional; settings: MCF7, 24 h, read-out: Activity
[22] = test system: MCF7; test: Cell cycle arrest in human MCF7 cells assessed as accumulation of cells G2 phase at 0.3 uM after 24 hrs by propidium iodide/RNase A staining-based flow cytometric analysis (reference value: 35.08%); type: functional
[23] = test system: MCF7; test: Induction of apoptosis in human MCF7 cells assessed as increase in caspase9 activation at 0.3 to 1.2 uM after 72 hrs by Western blot analysis; type: functional, cell-based
Procedure, shortened: (§3)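 MCF7 exposed to 0.3, 0.6 or 1.2 µM for 72 h. Total protein (30 µg, BCA-quantified) run on SDS-PAGE and transferred to PVDF. Membranes blocked in 5% milk/TBS-0.05% Tween 20 for 2 h at room temperature, probed overnight at 4 °C with anti-cleaved caspase-3, caspase-9 and β-actin (loading control), then HRP anti-rabbit IgG; ECL detection.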

[24] = test system: MCF7; test: Induction of apoptosis in human MCF7 cells assessed as necrotic cells at 0.6 uM after 24 hrs by Annexin V-FITC/propidium iodide staining-based flow cytometric analysis (reference value: 0.426%); type: functional
[25] = test system: MCF7; test: Cell cycle arrest in human MCF7 cells assessed as accumulation of cells G2 phase at 1.2 uM after 24 hrs by propidium iodide/RNase A staining-based flow cytometric analysis (reference value: 35.08%); type: functional
[26] = test system: MCF7; test: Cell cycle arrest in human MCF7 cells assessed as accumulation of cells S phase at 0.6 uM after 24 hrs by propidium iodide/RNase A staining-based flow cytometric analysis (reference value: 6.75%); type: functional
[27] = test system: MCF7; test: Induction of apoptosis in human MCF7 cells assessed as viable cells at 1.2 uM after 24 hrs by Annexin V-FITC/propidium iodide staining-based flow cytometric analysis (reference value: 97.5%); type: functional; settings: MCF7, 24 h, read-out: Activity
[28] = test system: MCF7; test: Induction of apoptosis in human MCF7 cells assessed as improved staining brightness at 0.3 to 1.2 uM after 24 hrs by Hoechst 33342 staining-based fluorescence microscopic analysis; type: functional, cell-based; procedure, shortened: as §2
[29] = test system: MCF7; test: Induction of apoptosis in human MCF7 cells assessed as increase in caspase3 activation at 0.3 to 1.2 uM after 72 hrs by Western blot analysis; type: functional, cell-based; procedure, shortened: as §3
[30] = test system: MCF7; test: Induction of apoptosis in human MCF7 cells assessed as late apoptotic cells at 1.2 uM after 24 hrs by Annexin V-FITC/propidium iodide staining-based flow cytometric analysis (reference value: 1.22%); type: functional
[31] = test system: MCF7; test: Cell cycle arrest in human MCF7 cells assessed as accumulation of cells G1 phase at 0.3 uM after 24 hrs by propidium iodide/RNase A staining-based flow cytometric analysis (reference value: 60.6%); type: functional
[32] = test system: MCF7; test: Induction of apoptosis in human MCF7 cells assessed as nuclear fragmentation at 0.3 to 1.2 uM after 24 hrs by Hoechst 33342 staining-based fluorescence microscopic analysis; type: functional, cell-based; procedure, shortened: as §2

IC50 [1]: > 50 µM
IC50 [4]: > 50 µM
IC50 [5]: > 50 µM
Compound: CC(C)S(=O)(=O)c1ccc2cc1Nc1ncc(Cl)c(n1)Nc1ccc(S(=O)(=O)C(C)C)c(c1)Nc1ncc(Cl)c(n1)N2
IC50 [2]: > 50 µM
IC50 [3]: > 50 µM

IC50 [1]: > 50 µM
IC50 [4]: > 50 µM
IC50 [5]: > 50 µM
Compound: Fc1cnc2nc1Nc1cccc(c1)Nc1ncc(Cl)c(n1)Nc1cccc(c1)N2
IC50 [2]: > 50 µM
IC50 [3]: > 50 µM

IC50 [1]: > 50 µM
IC50 [4]: > 50 µM
IC50 [5]: > 50 µM
Compound: c1cc2cc(c1)Nc1nccc(n1)Nc1cccc(c1)Nc1nccc(n1)N2
IC50 [2]: > 50 µM
IC50 [3]: > 50 µM

IC50 [1]: > 50 µM
IC50 [4]: > 50 µM
IC50 [5]: > 50 µM
Compound: Fc1cnc2nc1Nc1cc(cc(C(F)(F)F)c1)Nc1ncc(F)c(n1)Nc1cc(cc(C(F)(F)F)c1)N2
IC50 [2]: > 50 µM
IC50 [3]: > 50 µM

IC50 [1]: > 50 µM
IC50 [4]: > 50 µM
IC50 [5]: > 50 µM
Compound: COc1cnc2nc1Nc1cc(cc(N3CCOCC3)c1)Nc1ncc(OC)c(n1)Nc1cc(cc(N3CCOCC3)c1)N2
IC50 [2]: > 50 µM
IC50 [3]: > 50 µM

IC50 [1]: 0.89 µM
IC50 [4]: 0.63 µM
IC50 [5]: 0.48 µM
Compound: COc1cccc2c1C(=O)c1c(O)c3c(c(O)c1C2=O)C[C@@](O)(C(=O)CO)C[C@@H]3O[C@H]1C[C@H](N)[C@H](O)[C@H](C)O1 [DOXORUBICIN]
IC50 [2]: 0.88 µM
IC50 [3]: 0.22 µM

IC50 [1]: 7.21 µM
IC50 [4]: 4.25 µM
IC50 [5]: 4.9 µM
Compound: Cc1cnc2nc1Nc1cc(cc(N3CCCC3)c1)Nc1ncc(C)c(n1)Nc1cc(cc(N3CCCC3)c1)N2
IC50 [2]: 30.8 µM
IC50 [3]: > 50 µM

IC50 [1]: > 50 µM
IC50 [4]: > 50 µM
IC50 [5]: > 50 µM
Compound: FC(F)(F)c1cc2cc(c1)Nc1nc(ncc1Cl)Nc1cc(cc(C(F)(F)F)c1)Nc1nc(ncc1Cl)N2
IC50 [2]: > 50 µM
IC50 [3]: > 50 µM

IC50 [1]: 1.82 µM
IC50 [4]: 0.94 µM
IC50 [5]: 0.58 µM
Compound: c1cc2nc(n1)Nc1cc(cc(N3CCCC3)c1)Nc1ccnc(n1)Nc1cc(cc(N3CCCC3)c1)N2
Activity [6]: 2.86%
Activity [7]: 25.13%
Activity [8]: 5.76%
Activity [9]: 23.2%
Activity [10]: 26.6%
Activity [11]: 0.232%
Activity [12]: 1.35%
Activity [13]: 0.148%
Activity [14]: 11.54%
viability at 0.3 µM [15]: 92.7%
IC50 [2]: 25.6 µM
Activity [16]: 52.9%
Activity [17]: 56.54%
IC50 [3]: 46.5 µM
Activity [18]: Active
Activity [19]: 38.08%
Activity [20]: Dose-dependent effect
viability at 0.6 µM [21]: 73.8%
Activity [22]: 34.8%
Activity [23]: Active
Activity [24]: 0.197%
Activity [25]: 7.88%
Activity [26]: 17.49%
viability at 1.2 µM [27]: 69.1%
Activity [28]: Active
Activity [29]: Active
Activity [30]: 4.2%
Activity [31]: 55.71%
Activity [32]: Active

IC50 [1]: > 50 µM
IC50 [4]: > 50 µM
IC50 [5]: > 50 µM
Compound: Fc1cnc2nc1Nc1cc(cc(C(F)(F)F)c1)Nc1ncc(Cl)c(n1)Nc1cc(cc(C(F)(F)F)c1)N2
IC50 [2]: > 50 µM
IC50 [3]: > 50 µM

IC50 [1]: > 50 µM
IC50 [4]: > 50 µM
IC50 [5]: > 50 µM
Compound: Clc1cnc2nc1Nc1cccc(c1)Nc1ncc(Cl)c(n1)Nc1cccc(c1)N2
IC50 [2]: > 50 µM
IC50 [3]: > 50 µM
